# Assay results: ChEMBL document CHEMBL5058577, “EUbOPEN Chemogenomics Library 2 (Multiplex)” (2022)
# System: U2OS
# Assay: Multiplex assay against U2OS
# Format: toxicity, cell-based
# Settings: human
# How it was run: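 Values for tubulin, mitochondrial-mass and membrane-permeability phenotypes are per cents of cells with healthy nuclei. These cells were identified by CellPathfinder machine-learning gating of live cells that had been stained at seeding with Hoechst33342, BioTracker Green Microtubule Cytoskeleton Dye, MitoTracker Red and Annexin V Alexa Fluor 680 and imaged on a CQ1 microscope at 37°C and 5% CO2 after compound addition. The gating first set Hoechst high-intensity objects apart from normal cells, then split normal cells into healthy, pyknosed or fragmented nuclei, and pyknosed cells into mitotic or apoptotic.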
# [1] = 12 h, 1 µM, compound concentration 1 uM, replicate 1
# [2] = 12 h, 1 µM, compound concentration 1 uM, replicate 2
# [3] = 12 h, 10 µM, compound concentration 10 uM, replicate 1
# [4] = 12 h, 10 µM, compound concentration 10 uM, replicate 2
# [5] = 24 h, 1 µM, compound concentration 1 uM, replicate 1
# [6] = 24 h, 1 µM, compound concentration 1 uM, replicate 2
# [7] = 24 h, 10 µM, compound concentration 10 uM, replicate 1
# [8] = 24 h, 10 µM, compound concentration 10 uM, replicate 2
# [9] = 48 h, 1 µM, compound concentration 1 uM, replicate 1
# [10] = 48 h, 1 µM, compound concentration 1 uM, replicate 2
# [11] = 48 h, 10 µM, compound concentration 10 uM, replicate 1
# [12] = 48 h, 10 µM, compound concentration 10 uM, replicate 2
smiles,measurement,setting,value
COc1cc(C(=O)N(CCCc2ccccc2)Cc2ccc(CC(=O)O)cc2)cc(OC)c1C,Population Apoptotic (%),[1],95%
same,Population Fragmented Nuclei (%),[1],29%
same,Population Healthy Nuclei (%),[1],60%
same,Population Hoechst High Intensity Objects (%),[1],4%
same,Population Membrane Permeable-Phenotype (%),[1],7%
same,Population Mitochondria Different-Phenotype (%),[1],4%
same,Population Mitotic Cells (%),[1],4%
same,Population Normal (%),[1],95%
same,Population Pyknosed Nuclei (%),[1],10%
same,Population Tubulin-Different-Phenotype (%),[1],4%
same,Total Cell Count,[1],228
same,Population Apoptotic (%),[2],70%
same,Population Fragmented Nuclei (%),[2],23%
same,Population Healthy Nuclei (%),[2],65%
same,Population Membrane Permeable-Phenotype (%),[2],8%
same,Population Mitochondria Different-Phenotype (%),[2],1%
same,Population Mitotic Cells (%),[2],30%
same,Population Pyknosed Nuclei (%),[2],11%
same,Population Tubulin-Different-Phenotype (%),[2],1%
same,Total Cell Count,[2],93
same,Population Apoptotic (%),[3],82%
same,Population Fragmented Nuclei (%),[3],22%
same,Population Healthy Nuclei (%),[3],71%
same,Population Hoechst High Intensity Objects (%),[3],0%
same,Population Membrane Permeable-Phenotype (%),[3],5%
same,Population Mitochondria Different-Phenotype (%),[3],0%
same,Population Mitotic Cells (%),[3],17%
same,Population Normal (%),[3],99%
same,Population Pyknosed Nuclei (%),[3],6%
same,Population Tubulin-Different-Phenotype (%),[3],2%
same,Total Cell Count,[3],262
same,Population Apoptotic (%),[4],100%
same,Population Fragmented Nuclei (%),[4],15%
same,Population Healthy Nuclei (%),[4],79%
same,Population Hoechst High Intensity Objects (%),[4],1%
same,Population Membrane Permeable-Phenotype (%),[4],2%
same,Population Mitochondria Different-Phenotype (%),[4],3%
same,Population Mitotic Cells (%),[4],0%
same,Population Normal (%),[4],98%
same,Population Pyknosed Nuclei (%),[4],4%
same,Population Tubulin-Different-Phenotype (%),[4],4%
same,Total Cell Count,[4],171
same,Population Apoptotic (%),[5],84%
same,Population Fragmented Nuclei (%),[5],29%
same,Population Healthy Nuclei (%),[5],61%
same,Population Hoechst High Intensity Objects (%),[5],2%
same,Population Membrane Permeable-Phenotype (%),[5],7%
same,Population Mitochondria Different-Phenotype (%),[5],6%
same,Population Mitotic Cells (%),[5],15%
same,Population Normal (%),[5],97%
same,Population Pyknosed Nuclei (%),[5],9%
same,Population Tubulin-Different-Phenotype (%),[5],4%
same,Total Cell Count,[5],288
same,Population Apoptotic (%),[6],73%
same,Population Fragmented Nuclei (%),[6],22%
same,Population Healthy Nuclei (%),[6],64%
same,Population Hoechst High Intensity Objects (%),[6],4%
same,Population Membrane Permeable-Phenotype (%),[6],2%
same,Population Mitochondria Different-Phenotype (%),[6],2%
same,Population Mitotic Cells (%),[6],26%
same,Population Normal (%),[6],95%
same,Population Pyknosed Nuclei (%),[6],13%
same,Population Tubulin-Different-Phenotype (%),[6],0%
same,Total Cell Count,[6],120
same,Population Apoptotic (%),[7],94%
same,Population Fragmented Nuclei (%),[7],18%
same,Population Healthy Nuclei (%),[7],76%
same,Population Hoechst High Intensity Objects (%),[7],0%
same,Population Membrane Permeable-Phenotype (%),[7],7%
same,Population Mitochondria Different-Phenotype (%),[7],2%
same,Population Mitotic Cells (%),[7],5%
same,Population Normal (%),[7],99%
same,Population Pyknosed Nuclei (%),[7],5%
same,Population Tubulin-Different-Phenotype (%),[7],3%
same,Total Cell Count,[7],318
same,Population Apoptotic (%),[8],84%
same,Population Fragmented Nuclei (%),[8],12%
same,Population Healthy Nuclei (%),[8],80%
same,Population Hoechst High Intensity Objects (%),[8],2%
same,Population Mitochondria Different-Phenotype (%),[8],5%
same,Population Mitotic Cells (%),[8],15%
same,Population Normal (%),[8],97%
same,Population Pyknosed Nuclei (%),[8],6%
same,Population Tubulin-Different-Phenotype (%),[8],5%
same,Total Cell Count,[8],192
same,Population Apoptotic (%),[9],86%
same,Population Fragmented Nuclei (%),[9],23%
same,Population Healthy Nuclei (%),[9],69%
same,Population Hoechst High Intensity Objects (%),[9],3%
same,Population Membrane Permeable-Phenotype (%),[9],5%
same,Population Mitochondria Different-Phenotype (%),[9],2%
same,Population Mitotic Cells (%),[9],13%
same,Population Normal (%),[9],96%
same,Population Pyknosed Nuclei (%),[9],7%
same,Population Tubulin-Different-Phenotype (%),[9],4%
same,Total Cell Count,[9],408
same,Population Apoptotic (%),[10],78%
same,Population Fragmented Nuclei (%),[10],22%
same,Population Healthy Nuclei (%),[10],64%
same,Population Hoechst High Intensity Objects (%),[10],6%
same,Population Membrane Permeable-Phenotype (%),[10],7%
same,Population Mitochondria Different-Phenotype (%),[10],5%
same,Population Mitotic Cells (%),[10],21%
same,Population Normal (%),[10],93%
same,Population Pyknosed Nuclei (%),[10],12%
same,Population Tubulin-Different-Phenotype (%),[10],6%
same,Total Cell Count,[10],159
same,Population Apoptotic (%),[11],93%
same,Population Fragmented Nuclei (%),[11],18%
same,Population Healthy Nuclei (%),[11],75%
same,Population Hoechst High Intensity Objects (%),[11],1%
same,Population Membrane Permeable-Phenotype (%),[11],4%
same,Population Mitochondria Different-Phenotype (%),[11],2%
same,Population Mitotic Cells (%),[11],6%
same,Population Normal (%),[11],98%
same,Population Pyknosed Nuclei (%),[11],6%
same,Population Tubulin-Different-Phenotype (%),[11],2%
same,Total Cell Count,[11],504
same,Population Apoptotic (%),[12],94%
same,Population Fragmented Nuclei (%),[12],15%
same,Population Healthy Nuclei (%),[12],71%
same,Population Hoechst High Intensity Objects (%),[12],3%
same,Population Membrane Permeable-Phenotype (%),[12],8%
same,Population Mitochondria Different-Phenotype (%),[12],1%
same,Population Mitotic Cells (%),[12],5%
same,Population Normal (%),[12],96%
same,Population Pyknosed Nuclei (%),[12],13%
same,Population Tubulin-Different-Phenotype (%),[12],4%
same,Total Cell Count,[12],280
